According to ChEMBL document CHEMBL4261655, “Matrix metalloproteinase-12 inhibitors: synthesis, structure-activity relationships and intestinal absorption of novel sugar-based biphenylsulfonamide carboxylates” (Bioorg Med Chem, 2018):

What was measured:
[1] = target: Macrophage metalloelastase (Homo sapiens, UniProt P39900); test: Inhibition of recombinant human MMP12 using Mca-Lys-Pro-Leu-Gly-Leu-Dap(Dnp)-Ala-Arg-NH2 as substrate preincubated for 3 hrs followed by substrate addition and measured every 10 secs for 15 mins by fluorescence assay
Method in brief: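 Inhibitor at seven concentrations, 3 h at 25 °C; 2 µM final substrate. Fluorescence read at ex 325/em 400 nm. Done in triplicate. IC50 fitted as vi/v0 = 1/(1+[I]/IC50).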

[2] = target: Matrix metalloproteinase-9 (Homo sapiens, UniProt P14780); test: Inhibition of recombinant human MMP9 using Mca-Lys-Pro-Leu-Gly-Leu-Dap(Dnp)-Ala-Arg-NH2 as substrate preincubated for 3 hrs followed by substrate addition and measured every 10 secs for 15 mins by fluorescence assay
Method in brief: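 Pro-enzyme activated just before use with 1 mM APMA for 1 h at 37 °C; 1.3 nM final enzyme. Inhibitor at seven concentrations, 3 h at 25 °C; 2 µM final substrate. Fluorescence read at ex 325/em 400 nm. Done in triplicate. IC50 fitted as vi/v0 = 1/(1+[I]/IC50).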

[3] = Solubility in water; type: physicochemical

Macrophage metalloelastase, sequence (P39900 whole entry): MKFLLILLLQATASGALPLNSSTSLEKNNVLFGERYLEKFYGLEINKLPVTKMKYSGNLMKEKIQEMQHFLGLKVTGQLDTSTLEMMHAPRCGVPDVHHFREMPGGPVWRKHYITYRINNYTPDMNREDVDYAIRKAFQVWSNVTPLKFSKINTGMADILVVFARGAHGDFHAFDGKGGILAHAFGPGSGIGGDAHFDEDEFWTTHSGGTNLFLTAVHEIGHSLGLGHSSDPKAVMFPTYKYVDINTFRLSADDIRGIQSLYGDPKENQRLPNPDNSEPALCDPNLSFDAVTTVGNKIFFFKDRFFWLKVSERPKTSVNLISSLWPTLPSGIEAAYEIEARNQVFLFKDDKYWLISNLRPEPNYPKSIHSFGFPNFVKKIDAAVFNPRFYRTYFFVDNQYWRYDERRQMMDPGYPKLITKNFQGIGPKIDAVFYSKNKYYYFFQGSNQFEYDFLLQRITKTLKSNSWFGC
Matrix metalloproteinase-9, sequence (P14780 whole entry): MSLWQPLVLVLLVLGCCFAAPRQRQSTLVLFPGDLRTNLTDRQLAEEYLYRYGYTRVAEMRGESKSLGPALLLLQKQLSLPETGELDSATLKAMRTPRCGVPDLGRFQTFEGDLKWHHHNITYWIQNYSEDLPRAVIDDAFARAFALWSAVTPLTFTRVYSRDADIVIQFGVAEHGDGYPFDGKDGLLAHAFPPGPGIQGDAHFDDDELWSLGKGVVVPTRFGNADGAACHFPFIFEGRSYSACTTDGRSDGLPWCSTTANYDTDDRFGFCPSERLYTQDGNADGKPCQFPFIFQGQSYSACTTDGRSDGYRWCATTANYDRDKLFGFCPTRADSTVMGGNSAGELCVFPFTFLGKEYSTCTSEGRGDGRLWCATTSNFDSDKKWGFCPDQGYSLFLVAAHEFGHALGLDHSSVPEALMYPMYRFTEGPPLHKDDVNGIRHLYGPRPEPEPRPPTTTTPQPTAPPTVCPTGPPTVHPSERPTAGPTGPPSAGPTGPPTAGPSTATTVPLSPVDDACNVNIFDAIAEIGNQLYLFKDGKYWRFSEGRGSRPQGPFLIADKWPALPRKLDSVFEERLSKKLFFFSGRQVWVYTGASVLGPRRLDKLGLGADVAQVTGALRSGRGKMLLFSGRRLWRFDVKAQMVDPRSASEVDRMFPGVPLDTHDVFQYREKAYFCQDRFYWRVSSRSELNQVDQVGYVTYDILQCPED

SMILES | IC50 [1] | IC50 [2] | solubility [3]
CO[C@@H]1O[C@H](CN([C@@H](C(=O)O)C(C)C)S(=O)(=O)c2ccc(-c3ccccc3)cc2)C(O)[C@H](O)C1NC(C)=O (single isomer, unassigned) | 41 nM | 890 nM | –
CC(=O)N[C@@H]1[C@@H](OC(C)=O)[C@H](OC(C)=O)[C@@H](COC(C)=O)O[C@H]1NC(=S)NCCN([C@@H](C(=O)O)C(C)C)S(=O)(=O)c1ccc(-c2ccccc2)cc1 | 18 nM | 1200 nM | –
CC(=O)OC[C@H]1O[C@@H](N([C@@H](C(=O)O)C(C)C)S(=O)(=O)c2ccc(-c3ccccc3)cc2)[C@H](OC(C)=O)[C@@H](OC(C)=O)[C@@H]1OC(C)=O | 9600 nM | – | –
CC(C)[C@H](C(=O)O)N([C@@H]1O[C@H](CO)[C@@H](O)[C@H](O)[C@H]1O)S(=O)(=O)c1ccc(-c2ccccc2)cc1 | 1300 nM | > 50000 nM | –
CO[C@@H]1O[C@H](CNC(=S)NCCN([C@@H](C(=O)O)C(C)C)S(=O)(=O)c2ccc(-c3ccccc3)cc2)[C@@H](O)[C@H](O)[C@H]1O | 65 nM | 520 nM | –
CC(=O)N[C@@H]1[C@@H](O)[C@H](O)[C@@H](CO)O[C@H]1NC(=S)NCCN([C@@H](C(=O)O)C(C)C)S(=O)(=O)c1ccc(-c2ccccc2)cc1 | 40 nM | 5400 nM | > 5 mM
CO[C@@H]1O[C@H](CNC(=S)NCCN([C@@H](C(=O)O)C(C)C)S(=O)(=O)c2ccc(-c3ccccc3)cc2)[C@@H](OC(C)=O)[C@H](OC(C)=O)[C@H]1OC(C)=O | 20 nM | 32 nM | –

The remaining lines, values ahead:

IC50 [1] | IC50 [2] | solubility [3] | SMILES
19 nM | 880 nM | – | CC(=O)OC[C@H]1O[C@@H](NC(=S)NCCN([C@@H](C(=O)O)C(C)C)S(=O)(=O)c2ccc(-c3ccccc3)cc2)[C@H](OC(C)=O)[C@@H](OC(C)=O)[C@@H]1OC(C)=O
98 nM | 1120 nM | – | CC(C)[C@H](C(=O)O)N(CCNC(=S)N[C@@H]1O[C@H](CO)[C@@H](O)[C@H](O)[C@H]1O)S(=O)(=O)c1ccc(-c2ccccc2)cc1
51 nM | 2200 nM | – | CO[C@@H]1O[C@H](CN([C@@H](C(=O)O)C(C)C)S(=O)(=O)c2ccc(-c3ccccc3)cc2)[C@@H](O)[C@H](O)[C@H]1O
84 nM | 2600 nM | – | CO[C@@H]1O[C@H](CN([C@@H](C(=O)O)C(C)C)S(=O)(=O)c2ccc(-c3ccccc3)cc2)[C@@H](OC(C)=O)[C@H](OC(C)=O)[C@H]1OC(C)=O
9200 nM | – | – | CC(=O)N[C@@H]1[C@@H](O)[C@H](O)[C@@H](CO)O[C@H]1N([C@@H](C(=O)O)C(C)C)S(=O)(=O)c1ccc(-c2ccccc2)cc1
40000 nM | – | – | CC(=O)N[C@@H]1[C@@H](OC(C)=O)[C@H](OC(C)=O)[C@@H](COC(C)=O)O[C@H]1N([C@@H](C(=O)O)C(C)C)S(=O)(=O)c1ccc(-c2ccccc2)cc1
83 nM | 1240 nM | – | CO[C@@H]1O[C@H](CN([C@@H](C(=O)O)C(C)C)S(=O)(=O)c2ccc(-c3ccccc3)cc2)[C@@H](OC(C)=O)[C@H](OC(C)=O)[C@H]1NC(C)=O
